In one test the test system is AsojAgdL. Nature of the test: glucose release. It counts as biochemical, Aspergillus sojae. To be noted: 20 mM MES pH 6.0, 40 °C, 60 min. A digest of the protocol:
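Recombinant enzyme expressed in A. nidulans, purified by His-Trap affinity then Superdex 200 gel filtration. Incubated with substrates at various concentrations for 60 min at 40 °C. Stopped with 10 % oxalic acid and 10 min boiling. Released glucose quantified by glucose assay kit. Km from nonlinear-regression Michaelis–Menten fit of initial velocities over the low-concentration range only.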

The target of another test is T1, AnigAgdA (Aspergillus niger, UniProt P56526).
T1 sequence (P56526 26-985): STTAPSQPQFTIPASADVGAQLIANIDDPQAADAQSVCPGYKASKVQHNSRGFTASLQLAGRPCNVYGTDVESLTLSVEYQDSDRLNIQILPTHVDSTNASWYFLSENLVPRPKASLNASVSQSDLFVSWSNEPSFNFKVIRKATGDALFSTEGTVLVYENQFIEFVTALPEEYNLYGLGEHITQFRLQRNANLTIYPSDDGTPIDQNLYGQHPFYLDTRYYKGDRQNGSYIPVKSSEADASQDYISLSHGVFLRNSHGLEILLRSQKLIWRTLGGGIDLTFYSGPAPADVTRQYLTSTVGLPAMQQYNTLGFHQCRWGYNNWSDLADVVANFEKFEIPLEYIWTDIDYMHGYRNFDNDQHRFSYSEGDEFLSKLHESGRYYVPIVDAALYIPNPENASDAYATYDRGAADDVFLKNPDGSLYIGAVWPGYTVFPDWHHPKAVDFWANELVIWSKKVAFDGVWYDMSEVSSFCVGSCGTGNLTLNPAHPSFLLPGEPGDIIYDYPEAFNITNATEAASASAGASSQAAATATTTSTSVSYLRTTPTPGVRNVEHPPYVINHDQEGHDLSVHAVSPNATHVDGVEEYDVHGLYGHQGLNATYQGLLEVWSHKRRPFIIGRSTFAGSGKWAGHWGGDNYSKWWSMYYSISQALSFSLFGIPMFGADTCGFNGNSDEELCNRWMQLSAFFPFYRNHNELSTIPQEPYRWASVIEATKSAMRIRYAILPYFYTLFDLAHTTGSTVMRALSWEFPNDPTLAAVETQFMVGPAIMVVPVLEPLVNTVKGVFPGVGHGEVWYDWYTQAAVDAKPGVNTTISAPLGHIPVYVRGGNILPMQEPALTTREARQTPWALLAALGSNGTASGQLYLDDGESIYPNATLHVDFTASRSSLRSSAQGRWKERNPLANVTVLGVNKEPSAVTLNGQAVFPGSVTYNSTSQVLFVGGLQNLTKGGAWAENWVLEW
The test is described as follows: glucose release, fit of v = Vmax[S]/. It counts as biochemical. Particulars: 20 mM acetate pH 4.0, 40 °C, 60 min; substrate inhibition.

Where [1] appears, read: low substrate range only (substrate inhibition).

Consider `OC[C@H]1O[C@H](OC[C@H]2O[C@H](OC[C@H]3O[C@H](OC[C@H]4O[C@H](OC[C@H]5O[C@H](OC[C@H]6OC(O)[C@H](O)[C@@H](O)[C@@H]6O)[C@H](O)[C@@H](O)[C@@H]5O)[C@H](O)[C@@H](O)[C@@H]4O)[C@H](O)[C@@H](O)[C@@H]3O)[C@H](O)[C@@H](O)[C@@H]2O)[C@H](O)[C@@H](O)[C@@H]1O` (stereo partly shown) [Isomaltohexaose], for which the Km in the test on AsojAgdL came to 1.1 ± 0.2 mM.

As for `OC[C@H]1O[C@H](OC[C@H]2O[C@H](OC[C@H]3O[C@H](OC[C@H]4O[C@H](OC[C@H]5OC(O)[C@H](O)[C@@H](O)[C@@H]5O)[C@H](O)[C@@H](O)[C@@H]4O)[C@H](O)[C@@H](O)[C@@H]3O)[C@H](O)[C@@H](O)[C@@H]2O)[C@H](O)[C@@H](O)[C@@H]1O` (stereo partly shown) [Isomaltopentaose], the Km with AsojAgdL was found to be 0.9 ± 0.1 mM.

For `OC[C@H]1O[C@H](OC[C@H]2OC(O)[C@H](O)[C@@H](O)[C@@H]2O)[C@H](O)[C@@H](O)[C@@H]1O` (stereo partly shown) [Isomaltose], the Km in the test with AsojAgdL stood at 2 ± 0.3 mM.

In the case of `OC[C@H]1O[C@H](OC[C@H]2O[C@H](OC[C@H]3O[C@H](OC[C@H]4OC(O)[C@H](O)[C@@H](O)[C@@H]4O)[C@H](O)[C@@H](O)[C@@H]3O)[C@H](O)[C@@H](O)[C@@H]2O)[C@H](O)[C@@H](O)[C@@H]1O` (stereo partly shown) [Isomaltotetraose], in the test with AsojAgdL, the Km was 2.4 ± 0.8 mM.

Take `OC[C@H]1O[C@H](OC[C@H]2O[C@H](OC[C@H]3OC(O)[C@H](O)[C@@H](O)[C@@H]3O)[C@H](O)[C@@H](O)[C@@H]2O)[C@H](O)[C@@H](O)[C@@H]1O` (stereo partly shown) [Isomaltotriose]: the Km in the test with AsojAgdL stood at 0.5 ± 0.1 mM.

Consider `OC[C@H]1O[C@H](O[C@H]2C(O)O[C@H](CO)[C@@H](O)[C@@H]2O)[C@H](O)[C@@H](O)[C@@H]1O` (stereo partly shown) [Kojibiose], for which the Km in the test on AsojAgdL was 2.1 ± 0.3 mM.

As to `OC[C@H]1O[C@H](O[C@H]2[C@H](O)[C@@H](O)[C@@H](O[C@H]3[C@H](O)[C@@H](O)[C@@H](O[C@H]4[C@H](O)[C@@H](O)[C@@H](O[C@H]5[C@H](O)[C@@H](O)[C@@H](O[C@H]6[C@H](O)[C@@H](O)C(O)O[C@@H]6CO)O[C@@H]5CO)O[C@@H]4CO)O[C@@H]3CO)O[C@@H]2CO)[C@H](O)[C@@H](O)[C@@H]1O` (stereo partly shown) [Maltohexaose], in the test with AsojAgdL (setting [1]), the Km stood at 0.9 ± 0.1 mM. The compound also gave a Ki on AnigAgdA of 30.8 ± 7.0 mM.

Consider `OC[C@H]1O[C@H](O[C@H]2[C@H](O)[C@@H](O)[C@@H](O[C@H]3[C@H](O)[C@@H](O)[C@@H](O[C@H]4[C@H](O)[C@@H](O)[C@@H](O[C@H]5[C@H](O)[C@@H](O)C(O)O[C@@H]5CO)O[C@@H]4CO)O[C@@H]3CO)O[C@@H]2CO)[C@H](O)[C@@H](O)[C@@H]1O` (stereo partly shown) [Maltopentaose], for which the Km in the test on AsojAgdL (setting [1]) was 0.9 ± 0.1 mM. Besides, on AnigAgdA, the Ki is 19.6 ± 2.2 mM.

With `OC[C@H]1O[C@H](O[C@H]2[C@H](O)[C@@H](O)C(O)O[C@@H]2CO)[C@H](O)[C@@H](O)[C@@H]1O` (stereo partly shown) [Maltose], the Km in the test with AsojAgdL came out at 2.2 ± 0.3 mM. The compound also returned a Ki at AnigAgdA of 12.0 ± 3.6 mM.

For `OC[C@H]1O[C@H](O[C@H]2[C@H](O)[C@@H](O)[C@@H](O[C@H]3[C@H](O)[C@@H](O)[C@@H](O[C@H]4[C@H](O)[C@@H](O)C(O)O[C@@H]4CO)O[C@@H]3CO)O[C@@H]2CO)[C@H](O)[C@@H](O)[C@@H]1O` (stereo partly shown) [Maltotetraose], the Km with AsojAgdL (setting [1]) is 1.6 ± 0.1 mM.

Regarding `OC[C@H]1O[C@H](O[C@H]2[C@H](O)[C@@H](O)[C@@H](O[C@H]3[C@H](O)[C@@H](O)C(O)O[C@@H]3CO)O[C@@H]2CO)[C@H](O)[C@@H](O)[C@@H]1O` (stereo partly shown) [Maltotriose], the Km with AsojAgdL (setting [1]) was 2 mM. This compound also displayed a Ki at AnigAgdA of 3.8 ± 0.7 mM.

In the case of `OC[C@H]1O[C@H](O[C@H]2[C@H](O)[C@@H](CO)OC(O)[C@@H]2O)[C@H](O)[C@@H](O)[C@@H]1O` (stereo partly shown) [Nigerose], the Km with AsojAgdL stood at 2.5 ± 0.4 mM.

The values are drawn from PMC8114154 (Journal of Applied Glycoscience, 2019).
